This note sets out measurements from ChEMBL document CHEMBL1126782, “Synthesis and pharmacological evaluation of 1-phenyl-3-amino-1,2,3,4-tetrahydronaphthalenes as ligands for a novel receptor with sigma-like neuromodulatory activity” (J Med Chem, 1993).

Molecules are shown by their SMILES. pIC50: −log10 of the molar value.

Assay [1] addresses Tyrosine 3-monooxygenase (Rattus norvegicus) (UniProt P04177). Description: Tyrosine hydroxylase activity at 0.1 uM in rat striatal minces. The format is functional.
For assay [2], the target named is T1, D(1A) dopamine receptor (Rattus norvegicus, UniProt P18901). Description: Binding affinity against dopamine receptor D1 from rat striatal homogenates, using [3H]SCH-23390 as radioligand. A digest of the protocol:
(§1)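 Competition binding with rat striatal homogenates in Tris-HCl, pH 7.4, with 150 mM NaCl at 30 °C. […] Nonspecific binding was defined by 0.3 μM cis-(Z)-flupenthixol. Six or more concentrations bracketing the IC50 were run in duplicate, with three replications. IC50 values came from curve fitting.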

Assay [3] concerns the target T2, D(2) dopamine receptor (Rattus norvegicus, UniProt P61169). Briefly: Binding affinity against dopamine receptor D2 from rat striatal homogenates using [3H]YM-09151-2. A digest of the protocol:
(§2)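 Competition binding with rat striatal homogenates in Tris-HCl, pH 7.4, containing 150 mM NaCl at 30 °C. […] Nonspecific binding was defined by (+)-butaclamol. Six or more concentrations bracketing the IC50 were run in duplicate, with three replications. IC50 values came from curve fitting.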

Assay [4] has as its target Tyrosine 3-monooxygenase (Rattus norvegicus) (UniProt P04177). Briefly: Tyrosine hydroxylase activity at 0.1 uM in rat striatal minces; effect blocked by BMY-14802. It is filed as functional.
The target in assay [5] is T1, D(1A) dopamine receptor. Briefly: Binding affinity against dopamine receptor D1 from rat striatal homogenates, using [3H]SCH-23,390 as radioligand. A digest of the protocol:
as §1

Assay [6] addresses T2, D(2) dopamine receptor. Briefly: Binding affinity against dopamine receptor D2 from rat striatal homogenates, using [3H]YM-09151-2 as radioligand. A digest of the protocol: as §2
The target in assay [7] is Tyrosine 3-monooxygenase (Rattus norvegicus) (UniProt P04177). Description: Tyrosine hydroxylase activity at 0.1 uM in rat striatal minces; effect not blocked bt BMY-14802. The format is functional.
Sequence of Tyrosine 3-monooxygenase (Rattus norvegicus) (P04177 whole entry): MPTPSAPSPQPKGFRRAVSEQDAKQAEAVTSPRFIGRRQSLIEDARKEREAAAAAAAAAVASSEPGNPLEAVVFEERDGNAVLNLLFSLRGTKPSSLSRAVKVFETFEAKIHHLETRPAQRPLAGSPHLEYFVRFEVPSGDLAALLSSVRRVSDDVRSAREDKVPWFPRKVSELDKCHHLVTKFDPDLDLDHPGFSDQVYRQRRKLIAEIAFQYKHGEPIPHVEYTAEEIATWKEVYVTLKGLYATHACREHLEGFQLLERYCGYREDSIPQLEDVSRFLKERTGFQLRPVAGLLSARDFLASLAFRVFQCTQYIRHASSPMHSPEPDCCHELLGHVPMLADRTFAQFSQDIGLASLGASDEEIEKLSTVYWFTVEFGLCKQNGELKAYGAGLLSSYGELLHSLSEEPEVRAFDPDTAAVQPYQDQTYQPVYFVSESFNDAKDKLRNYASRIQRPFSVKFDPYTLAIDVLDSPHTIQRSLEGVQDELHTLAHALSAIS
For assay [8] the target is unchanged. Description: Tyrosine hydroxylase activity at 0.1 uM in rat striatal minces; effect not blocked by BMY-14802. It is filed as functional.

T1 sequence (P18901 whole entry): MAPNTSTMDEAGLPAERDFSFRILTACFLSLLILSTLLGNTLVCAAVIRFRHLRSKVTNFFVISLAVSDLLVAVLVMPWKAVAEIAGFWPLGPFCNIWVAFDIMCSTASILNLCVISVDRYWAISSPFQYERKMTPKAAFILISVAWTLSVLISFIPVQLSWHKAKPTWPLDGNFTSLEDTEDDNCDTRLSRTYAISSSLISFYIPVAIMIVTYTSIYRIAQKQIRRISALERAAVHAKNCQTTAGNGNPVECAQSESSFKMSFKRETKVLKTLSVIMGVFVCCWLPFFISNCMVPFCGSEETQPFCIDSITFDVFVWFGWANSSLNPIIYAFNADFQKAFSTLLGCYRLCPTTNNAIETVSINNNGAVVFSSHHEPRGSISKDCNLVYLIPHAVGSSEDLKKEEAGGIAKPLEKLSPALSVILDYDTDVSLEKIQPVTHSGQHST
T2 sequence (P61169 whole entry): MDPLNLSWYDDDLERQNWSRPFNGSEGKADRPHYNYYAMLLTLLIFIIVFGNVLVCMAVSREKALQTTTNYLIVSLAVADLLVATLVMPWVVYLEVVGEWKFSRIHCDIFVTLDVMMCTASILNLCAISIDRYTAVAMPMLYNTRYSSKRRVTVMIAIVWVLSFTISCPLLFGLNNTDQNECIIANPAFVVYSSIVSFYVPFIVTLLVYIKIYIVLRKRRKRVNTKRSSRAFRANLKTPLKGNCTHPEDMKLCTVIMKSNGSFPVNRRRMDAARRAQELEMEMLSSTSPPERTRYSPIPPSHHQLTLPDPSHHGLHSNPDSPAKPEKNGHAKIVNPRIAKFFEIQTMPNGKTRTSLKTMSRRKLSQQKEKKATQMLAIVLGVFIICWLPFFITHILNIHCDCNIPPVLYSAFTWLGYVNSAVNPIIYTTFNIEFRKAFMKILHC

With `C=CCN(C)C1Cc2ccccc2C(c2ccccc2)C1` (configuration not stated), in assay [1], the Control came out at 72%.

For `NC1Cc2cc(O)c(O)cc2C(c2ccccc2)C1` (trans isomer) [listing 1 of 2 here], the pIC50 at D(1A) dopamine receptor [2] and at D(2) dopamine receptor [3] was less than 4.52 each time.

Take `NC1Cc2ccccc2C(c2ccccc2)C1` (trans isomer): the pIC50 on D(1A) dopamine receptor [2] and at D(2) dopamine receptor [3] was less than 5.00 in each case. In assay [1], this compound yielded a Control of 86%.

For `NC1Cc2cc(O)c(O)cc2C(c2ccccc2)C1` (cis isomer) [listing 1 of 2 here], the Control in assay [1] is 95%.

As to `CN(C)C1Cc2cc(O)c(O)cc2C(c2ccccc2)C1` (trans isomer) [listing 1 of 2 here], the pIC50 (in general, the negative decadic logarithm of the IC50, by convention in mol/L) at D(1A) dopamine receptor [2] is less than 5.00; at D(2) dopamine receptor [3], less than 5.30.

In the case of `CN(C)[C@H]1Cc2cc(Cl)c(O)cc2[C@H](c2ccccc2)C1`, the Control in assay [4] was determined as 128%. For the same compound, the pIC50 is 5.38 at D(2) dopamine receptor [3] and 5.72 at D(1A) dopamine receptor [5].

For the compound `CN(C)[C@H]1CCc2ccccc2[C@H]1c1ccccc1`, the Control in assay [1] amounted to 111%.

Turning to `CCN(CC)C1Cc2ccccc2C(c2ccccc2)C1` (trans isomer), in assay [1], the Control came out at 95%.

As for `C=CCN(CC=C)C1Cc2ccccc2C(c2ccccc2)C1` (configuration not stated), the pIC50 on D(1A) dopamine receptor [2] is 5.00; at D(2) dopamine receptor [3], 5.40. Further, in assay [1], the Control was 104%.

Regarding `CN(C)C1Cc2cc(O)c(O)cc2C(c2ccccc2)C1` (cis isomer) [listing 1 of 2 here], the pIC50 on D(1A) dopamine receptor [2] is less than 6.00; on D(2) dopamine receptor [3], less than 5.30.

For the compound `CNC1Cc2cc(Cl)c(O)cc2C(c2ccccc2)C1` (trans isomer), the pIC50 on D(2) dopamine receptor [6] is 5.00; at D(1A) dopamine receptor [5], 6.07. Moreover, the Control in assay [1] was found to be 99%.

`CN(C)C1Cc2cc(Cl)c(O)cc2C(c2ccccc2)C1` (cis isomer) registered a Control in assay [1] of 94%.

Take `C=CCNC1Cc2ccccc2C(c2ccccc2)C1` (trans isomer): the negative logarithm of the IC50 (pIC50) is 5.00 on D(1A) dopamine receptor [2] and 5.22 at D(2) dopamine receptor [3]. In assay [1], the Control turned out to be 102%.

In turn, `NC1Cc2cc(O)c(O)cc2C(c2ccccc2)C1` (trans isomer) [listing 2 of 2 here] had a Control in assay [7] of 71%.

`NC1Cc2cc(O)c(O)cc2C(c2ccccc2)C1` (cis isomer) [listing 2 of 2 here]: the pIC50 at D(1A) dopamine receptor [2] is less than 4.52; on D(2) dopamine receptor [3] it was less than 5.00.

Consider `CN(C)C1Cc2cc(O)c(O)cc2C(c2ccccc2)C1` (trans isomer) [listing 2 of 2 here], for which the Control in assay [8] was determined as 75%.

`CN(C)C1Cc2cc(O)c(O)cc2C(c2ccccc2)C1` (cis isomer) [listing 2 of 2 here] came in with a Control in assay [1] of 100%.

For the compound `CN(C)C1Cc2ccccc2C(c2ccccc2)C1` (configuration not stated), the Control in assay [1] is 101%.
